Source: ChEMBL document CHEMBL1667841, “Furoxan nitric oxide donor coupled chrysin derivatives: synthesis and vasculoprotection” (Bioorg Med Chem Lett, 2011)

Experiments:
[1] = Inhibition of advanced glycation end product formation in phosphate buffered saline at pH 7.4 after 14 days by fluorospectrophotometry; format: physicochemical
[2] = Induction of NO release in phosphate buffered saline of pH 7.4 at 10^-4 M after 1 hr by Griess assay in presence of L-cysteine; format: physicochemical; conditions: buffer, pH 7.4, 1 h, 100 µM
How it was run: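 Compound at 10^-4 M final in 1:1 v/v 50 mM PBS (pH 7.4)/MeOH containing 5 × 10^-4 M L-cysteine, 1 h at 37 °C; mixture treated with Griess reagent, 10 min at room temperature, absorbance 540 nm. Nitrite quantified against sodium nitrite standards (10–80 nmol/mL); expressed as % of theoretical 1 mol NO/mol compound, n = 3.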

[3] = target: Aldo-keto reductase family 1 member B1 (Homo sapiens, UniProt P15121); test: Inhibition of aldose reductase by spectrophotometric analysis

Structure (SMILES)	IC50 [1]	Activity [2]	IC50 [3]
CC(=O)Oc1cc(OCC(=O)OCc2cccc(OCc3c(-c4ccccc4)no[n+]3[O-])c2)cc2oc(-c3ccccc3)cc(=O)c12	26.4 µM	1.89%	1.62 µM
[O-][n+]1onc(-c2ccccc2)c1CO			≥ 10 µM
O=C(COc1cc(O)c2c(=O)cc(-c3ccccc3)oc2c1)OCc1cccc(OCc2c(-c3ccccc3)no[n+]2[O-])c1			0.22 µM
O=C(COc1cc(O)c2c(=O)cc(-c3ccccc3)oc2c1)OCc1ccc(OCc2c(-c3ccccc3)no[n+]2[O-])cc1			0.4 µM
CC(=O)Oc1cc(OCC(=O)OCc2ccc(OCc3c(-c4ccccc4)no[n+]3[O-])cc2)cc2oc(-c3ccccc3)cc(=O)c12			1.93 µM
N=C(N)NN [PIMAGEDINE]	826 µM		

The remaining lines, values ahead:

IC50 [1]	Activity [2]	IC50 [3]	Structure (SMILES)
63.5 µM		7.78 µM	O=c1cc(-c2ccccc2)oc2cc(O)cc(O)c12 [CHRYSIN]
		0.9 µM	CC(=O)Oc1cc(OCC(=O)OCc2c(-c3ccccc3)no[n+]2[O-])cc2oc(-c3ccccc3)cc(=O)c12
		0.75 µM	O=C(COc1cc(O)c2c(=O)cc(-c3ccccc3)oc2c1)OCc1c(-c2ccccc2)no[n+]1[O-]
